Experimental data published in ChEMBL document CHEMBL3046736, “Kinetic studies of novel inhibitors of endomorphin degrading enzymes” (Med Chem Res, 2012).
Residues, ends and D or L forms follow the SMILES beside them.

Experiments:
Dipeptidyl peptidase 4 [1] = biological target: T1, Dipeptidyl peptidase 4 (Homo sapiens, UniProt P27487); assay: Inhibition of DPP-4 (unknown origin) assessed as half-life of endomorphin-2 after 30 min by RP-HPLC analysis (reference value: […] +/- 0.64 min)
Target sequence in this assay (P27487 whole entry, looked up): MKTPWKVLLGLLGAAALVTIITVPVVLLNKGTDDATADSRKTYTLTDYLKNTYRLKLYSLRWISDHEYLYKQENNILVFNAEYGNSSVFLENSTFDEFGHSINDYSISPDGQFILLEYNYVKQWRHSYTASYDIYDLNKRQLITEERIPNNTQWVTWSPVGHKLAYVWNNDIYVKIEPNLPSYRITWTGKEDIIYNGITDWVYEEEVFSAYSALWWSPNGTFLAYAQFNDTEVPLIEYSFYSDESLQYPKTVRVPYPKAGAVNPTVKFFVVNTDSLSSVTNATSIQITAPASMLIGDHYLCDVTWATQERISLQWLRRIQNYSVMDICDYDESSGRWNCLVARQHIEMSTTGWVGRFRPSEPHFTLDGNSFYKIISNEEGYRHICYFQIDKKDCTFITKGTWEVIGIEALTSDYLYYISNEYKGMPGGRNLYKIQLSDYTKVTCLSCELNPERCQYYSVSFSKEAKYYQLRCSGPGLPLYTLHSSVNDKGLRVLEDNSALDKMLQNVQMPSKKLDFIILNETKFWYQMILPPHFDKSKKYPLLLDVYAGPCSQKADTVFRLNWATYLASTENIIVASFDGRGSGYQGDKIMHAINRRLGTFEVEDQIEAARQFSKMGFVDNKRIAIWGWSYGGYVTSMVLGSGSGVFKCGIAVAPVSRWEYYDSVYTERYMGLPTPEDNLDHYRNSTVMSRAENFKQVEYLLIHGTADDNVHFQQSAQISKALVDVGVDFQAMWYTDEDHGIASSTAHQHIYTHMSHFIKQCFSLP

Dipeptidyl peptidase 4 [2] = biological target: T1, Dipeptidyl peptidase 4; assay: Inhibition of DPP-4 (unknown origin) assessed as half-life of endomorphin-1 after 30 min by RP-HPLC analysis (reference value: […] +/- 0.52 min)
Target sequence in this assay (P27487 whole entry, looked up): as above

Dipeptidyl peptidase 4 [3] = biological target: T1, Dipeptidyl peptidase 4; assay: Inhibition of DPP-4 (unknown origin) assessed as inhibition of endomorphin-2 degradation after 30 min
Summary of the method: (§1)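 Purified commercial DPP IV (0.002 mg protein/ml) incubated with endomorphin and inhibitor, each from 1 mM solutions in 50 mM Tris–HCl pH 7.4, at 37°C for 0, 7.5, 15, 22.5 and 30 min. Stopped on ice with 1 M HCl, centrifuged. Rate constant k from linear regression of ln(A/A0) of peptide peak area versus time; t1/2 = ln2/k. Three independent experiments in duplicate.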

Dipeptidyl peptidase 4 [4] = biological target: T1, Dipeptidyl peptidase 4; assay: Inhibition of DPP-4 (unknown origin) assessed as inhibition of endomorphin-1 degradation after 30 min; summary of the method: as §1
Aminopeptidase N [5] = biological target: T2, Aminopeptidase N (Homo sapiens, UniProt P15144); assay: Inhibition of APM (unknown origin) assessed as inhibition of endomorphin-2 degradation after 30 min
T2 sequence (P15144 whole entry): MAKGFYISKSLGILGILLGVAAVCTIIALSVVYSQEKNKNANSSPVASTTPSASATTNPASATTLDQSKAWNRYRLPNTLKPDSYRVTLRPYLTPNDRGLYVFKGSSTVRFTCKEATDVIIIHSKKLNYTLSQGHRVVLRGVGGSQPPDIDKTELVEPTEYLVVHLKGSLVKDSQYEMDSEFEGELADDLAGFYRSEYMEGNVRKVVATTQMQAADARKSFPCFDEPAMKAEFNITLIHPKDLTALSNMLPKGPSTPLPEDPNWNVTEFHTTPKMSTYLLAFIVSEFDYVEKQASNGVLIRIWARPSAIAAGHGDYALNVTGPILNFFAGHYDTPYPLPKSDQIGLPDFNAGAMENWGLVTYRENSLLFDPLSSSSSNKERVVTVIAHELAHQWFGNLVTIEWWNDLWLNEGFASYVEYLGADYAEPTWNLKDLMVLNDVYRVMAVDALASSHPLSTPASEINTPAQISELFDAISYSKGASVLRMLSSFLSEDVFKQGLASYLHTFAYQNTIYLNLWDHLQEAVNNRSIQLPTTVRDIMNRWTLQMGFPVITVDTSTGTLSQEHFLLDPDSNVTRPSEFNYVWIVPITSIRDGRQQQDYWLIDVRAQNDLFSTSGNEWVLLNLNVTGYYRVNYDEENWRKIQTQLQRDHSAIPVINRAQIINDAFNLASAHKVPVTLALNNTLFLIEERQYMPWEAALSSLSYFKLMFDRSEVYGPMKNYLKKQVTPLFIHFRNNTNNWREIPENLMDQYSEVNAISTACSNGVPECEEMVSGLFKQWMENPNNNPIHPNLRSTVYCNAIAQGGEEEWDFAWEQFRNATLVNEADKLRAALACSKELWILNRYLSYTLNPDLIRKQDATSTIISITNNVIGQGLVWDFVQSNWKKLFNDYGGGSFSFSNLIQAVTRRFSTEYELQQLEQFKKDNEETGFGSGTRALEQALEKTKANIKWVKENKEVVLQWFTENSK

Aminopeptidase N [6] = biological target: T2, Aminopeptidase N; assay: Inhibition of APM (unknown origin) assessed as inhibition of endomorphin-1 degradation after 30 min
Aminopeptidase N [7] = biological target: T2, Aminopeptidase N
Aminopeptidase N [8] = biological target: T2, Aminopeptidase N; remark: listed apart in the source

Compound	T1/2 (Dipeptidyl peptidase 4 [1])	T1/2 (Dipeptidyl peptidase 4 [2])	Ki (Dipeptidyl peptidase 4 [3])	inhibition (Dipeptidyl peptidase 4 [3])	Ki (Dipeptidyl peptidase 4 [4])	inhibition (Dipeptidyl peptidase 4 [4])	Ki (Aminopeptidase N [5])	Ki (Aminopeptidase N [6])	T1/2 (Aminopeptidase N [7])	T1/2 (Aminopeptidase N [8])
CC[C@H](C)[C@H](N)C(=O)N1CCC[C@H]1C(=O)N[C@H](C(=O)O)[C@@H](C)CC	383 min	530 min								
C[C@H](NC(=O)[C@@H]1CCCN1C(=O)[C@@H](N)Cc1ccc(O)cc1)C(N)=O (H-Tyr-Pro-Ala-NH2)	19.8 min	22.9 min	170 µM	44.8%	420 µM	26.7%				
C[C@H](NC(=O)[C@@H]1CCCN1C(=O)[C@@H](N)Cc1ccc(O)cc1)C(=O)O (H-Tyr-Pro-Ala-OH)	27.4 min	27.5 min								
CCCCC[C@H](CC(=O)NO)C(=O)N[C@H](C(=O)N1CCC[C@H]1CO)C(C)C [ACTINONIN]							300 µM	390 µM	46.3 min	36.8 min
